Measured values from ChEMBL document CHEMBL1122708, “Preparation and antibacterial activities of new 1,2,3-diazaborine derivatives and analogues” (1984).
Converted amounts (≈) assume the structure as drawn.

Legend:
Salmonella typhimurium = assay: Minimum inhibitory concentration of compound against Salmonella Typhimurium delta 119; format: functional, Salmonella enterica subsp. enterica serovar Typhimurium; conditions: Salmonella enterica
Escherichia coli [1] = assay: Antibacterial activity againist Escherichia coli 120 infected NMRI mice after subcutaneous administration; format: functional; conditions: sc
Procedure, shortened: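 ED50 in NMRI mice infected intraperitoneally with E. coli 120; compound given subcutaneously immediately and 5 h after infection.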

Klebsiella aerogenes = assay: Minimum inhibitory concentration of compound against Enterobacter aerogenes delta 220; format: functional
Escherichia coli [2] = assay: Minimum inhibitory concentration of compound against Escherichia coli delta 120; format: functional
Klebsiella pneumoniae = assay: Minimum inhibitory concentration of compound against Klebsiella pneumoniae delta 217; format: functional
Proteus mirabilis = assay: Minimum inhibitory concentration against Proteus mirabilis delta 89; format: functional
Escherichia coli [3] = assay: Antibacterial activity againist Escherichia coli 120 infected NMRI mice after peroral administration; format: functional; conditions: po
Procedure, shortened: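 ED50 in NMRI mice infected intraperitoneally with E. coli 120; compound given orally immediately and 5 h after infection.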

Neisseria gonorrhoeae [4] = assay: Minimum inhibitory concentration of compound against Neisseria gonorrhoeae W2; format: functional
Procedure, shortened: (§1)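 Agar dilution on Kellogg agar, 10⁶ colony forming units, incubated 20 h at 36 °C in 5% CO₂; MIC is the lowest concentration giving no visible growth.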

Neisseria gonorrhoeae [5] = assay: Minimum inhibitory concentration of compound against Neisseria gonorrhoeae AS 7720; format: functional; procedure, shortened: as §1

SMILES | MIC (Salmonella typhimurium) [µg/mL] | ED50 (Escherichia coli [1]) [mg/kg] | MIC (Klebsiella aerogenes) [µg/mL] | MIC (Escherichia coli [2]) [µg/mL] | MIC (Klebsiella pneumoniae) [µg/mL] | MIC (Proteus mirabilis) [µg/mL] | ED50 (Escherichia coli [3]) [mg/kg] | MIC (Neisseria gonorrhoeae [4]) [µg/mL] | MIC (Neisseria gonorrhoeae [5]) [µg/mL]
Cc1ccc(S(=O)(=O)N2N=Cc3cc(N4CCCC4)ccc3B2O)cc1 | > 50 | > 300 | > 50 | > 50 | > 50 | > 50 | – | – | –
Cc1ccc(S(=O)(=O)N2N=Cc3cc(Br)sc3B2O)cc1 | > 50 | – | > 50 | > 50 | > 50 | 25 (≈ 64.9 µM) | > 300 | > 8 | > 8
CCCS(=O)(=O)N1N=Cc2cc(CC)sc2B1O | 0.31 (≈ 1.08 µM) | – | 5 (≈ 17.5 µM) | 2.5 (≈ 8.74 µM) | 0.31 (≈ 1.08 µM) | 1.25 (≈ 4.37 µM) | 4 | 0.5 (≈ 1.75 µM) | 0.5 (≈ 1.75 µM)
